Source: ChEMBL document CHEMBL4033714, “Discovery of BI 135585, an in vivo efficacious oxazinanone-based 11β hydroxysteroid dehydrogenase type 1 inhibitor” (Bioorg Med Chem, 2017)
Converted amounts (≈) assume the structure as drawn.

What was measured:
[1] = biological target: T1, 3 beta-hydroxysteroid dehydrogenase/Delta 5-->4-isomerase type 2 (Homo sapiens, UniProt P26439); assay: Inhibition of 3beta-HSD2 (unknown origin)
T1 sequence (P26439 whole entry): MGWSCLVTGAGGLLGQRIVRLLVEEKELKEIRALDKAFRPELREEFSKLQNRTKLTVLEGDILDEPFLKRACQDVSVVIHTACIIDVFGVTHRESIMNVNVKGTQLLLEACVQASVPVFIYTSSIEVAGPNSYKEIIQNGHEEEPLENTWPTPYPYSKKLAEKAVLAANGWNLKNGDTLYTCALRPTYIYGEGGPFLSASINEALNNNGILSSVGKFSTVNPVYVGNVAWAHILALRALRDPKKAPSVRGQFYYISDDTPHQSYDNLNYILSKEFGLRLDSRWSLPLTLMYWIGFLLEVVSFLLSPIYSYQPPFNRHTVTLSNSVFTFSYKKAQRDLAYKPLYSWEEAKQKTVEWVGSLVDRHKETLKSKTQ

hERG = hERG (Homo sapiens, UniProt Q12809); assay: Inhibition of human ERG at 10 uM by patch clamp assay relative to control
hERG, sequence (Q12809 whole entry): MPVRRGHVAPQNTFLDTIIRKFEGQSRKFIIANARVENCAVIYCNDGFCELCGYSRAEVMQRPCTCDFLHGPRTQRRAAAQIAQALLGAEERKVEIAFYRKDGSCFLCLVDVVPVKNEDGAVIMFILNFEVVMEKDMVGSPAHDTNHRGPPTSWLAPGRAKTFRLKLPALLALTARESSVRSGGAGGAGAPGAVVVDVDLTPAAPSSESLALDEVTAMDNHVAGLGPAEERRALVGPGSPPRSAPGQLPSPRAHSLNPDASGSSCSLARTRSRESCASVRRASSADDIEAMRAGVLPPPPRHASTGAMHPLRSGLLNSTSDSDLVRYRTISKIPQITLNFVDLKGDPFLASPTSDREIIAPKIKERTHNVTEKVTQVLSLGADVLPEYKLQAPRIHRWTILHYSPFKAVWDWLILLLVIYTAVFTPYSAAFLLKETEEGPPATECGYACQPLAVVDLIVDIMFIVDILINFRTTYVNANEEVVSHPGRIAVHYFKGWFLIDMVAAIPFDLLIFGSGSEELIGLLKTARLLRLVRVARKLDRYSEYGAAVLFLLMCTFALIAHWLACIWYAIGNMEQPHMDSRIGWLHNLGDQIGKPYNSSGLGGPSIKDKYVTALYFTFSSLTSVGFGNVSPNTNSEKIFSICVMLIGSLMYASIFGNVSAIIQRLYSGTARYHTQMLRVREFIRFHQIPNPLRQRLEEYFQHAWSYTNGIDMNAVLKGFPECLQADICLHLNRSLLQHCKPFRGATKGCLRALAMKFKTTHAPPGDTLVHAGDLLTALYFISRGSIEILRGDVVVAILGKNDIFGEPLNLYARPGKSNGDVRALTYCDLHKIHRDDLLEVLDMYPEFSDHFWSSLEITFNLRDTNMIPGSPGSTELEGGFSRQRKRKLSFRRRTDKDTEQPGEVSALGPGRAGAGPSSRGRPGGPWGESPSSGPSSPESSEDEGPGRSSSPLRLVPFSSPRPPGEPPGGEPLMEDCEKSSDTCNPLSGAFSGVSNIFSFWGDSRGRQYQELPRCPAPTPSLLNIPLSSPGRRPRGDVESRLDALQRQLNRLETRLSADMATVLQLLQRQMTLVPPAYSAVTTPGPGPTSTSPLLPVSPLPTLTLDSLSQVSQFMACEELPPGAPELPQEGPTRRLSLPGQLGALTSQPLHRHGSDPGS

[2] = Half life in rat liver microsomes; assay type: ADME, microsome
Cynomolgus monkey [3] = assay: In-vivo inhibition of 11beta-HSD1 in cynomolgus monkey perirenal adipose tissue assessed as reduction in cortisol level at 1 mg/kg, po using [2H]-cortisone as substrate after 22 hrs by HPLC analysis relative to control; assay type: functional; conditions: Macaca fascicularis
Summary of the method: (§1)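 Cynomolgus monkeys were dosed orally. Perirenal and abdominal subcutaneous adipose tissue was then taken, and cortisone-to-cortisol conversion was measured ex vivo. Reduction in cortisol is expressed relative to vehicle-treated animals.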

[4] = biological target: T2, 17-beta-hydroxysteroid dehydrogenase type 1 (Homo sapiens, UniProt P14061); assay: Inhibition of 17beta-HSD1 (unknown origin)
T2 sequence (P14061 whole entry): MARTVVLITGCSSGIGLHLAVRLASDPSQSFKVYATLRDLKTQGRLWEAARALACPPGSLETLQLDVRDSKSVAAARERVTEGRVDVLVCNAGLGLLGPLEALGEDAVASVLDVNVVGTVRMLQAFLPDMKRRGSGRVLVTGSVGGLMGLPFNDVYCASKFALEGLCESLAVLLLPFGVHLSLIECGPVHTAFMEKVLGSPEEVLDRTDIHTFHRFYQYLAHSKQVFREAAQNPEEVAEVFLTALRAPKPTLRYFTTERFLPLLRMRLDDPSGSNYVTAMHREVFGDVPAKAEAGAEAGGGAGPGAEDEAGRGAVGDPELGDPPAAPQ

[5] = Aqueous solubility of the compound; assay type: physicochemical; conditions: aqueous medium; read-out: solubility
Summary of the method: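 Solubility measured in water, with each compound tested as amorphous material.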

Cynomolgus monkey [6] = assay: Dose normalized AUC in iv dosed cynomolgus monkey; assay type: ADME, organism-based, Macaca fascicularis; conditions: in vivo
CYP3A4 = CYP3A4 (Homo sapiens, UniProt P08684); assay: Inhibition of recombinant CYP3A4 (unknown origin); assay type: ADME; conditions: recombinant CYP3A4
CYP3A4, sequence (P08684 whole entry): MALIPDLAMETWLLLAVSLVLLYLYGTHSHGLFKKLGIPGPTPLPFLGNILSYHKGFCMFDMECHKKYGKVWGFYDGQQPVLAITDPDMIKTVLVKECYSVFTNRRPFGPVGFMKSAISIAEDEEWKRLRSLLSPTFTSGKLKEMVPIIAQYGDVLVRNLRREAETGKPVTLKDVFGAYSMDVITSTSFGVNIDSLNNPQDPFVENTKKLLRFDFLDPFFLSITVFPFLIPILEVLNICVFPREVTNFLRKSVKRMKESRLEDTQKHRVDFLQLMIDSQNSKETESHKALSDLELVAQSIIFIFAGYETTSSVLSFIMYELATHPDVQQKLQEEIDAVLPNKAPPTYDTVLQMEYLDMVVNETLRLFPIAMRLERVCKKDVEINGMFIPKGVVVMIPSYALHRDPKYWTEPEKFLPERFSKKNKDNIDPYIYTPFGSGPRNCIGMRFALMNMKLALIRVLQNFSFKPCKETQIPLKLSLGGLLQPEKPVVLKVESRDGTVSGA

[7] = Protein binding in human plasma; assay type: ADME, cell-free; conditions: read-out: PPB (converted)
[8] = Half life in cynomolgus monkey liver microsomes; assay type: ADME, Macaca fascicularis, microsome
[9] = Mean residence time in iv dosed cynomolgus monkey; assay type: ADME, organism-based, Macaca fascicularis; conditions: in vivo
[10] = biological target: Voltage-gated inwardly rectifying potassium channel KCNH2 (Homo sapiens, UniProt Q12809); assay: Inhibition of human ERG
Voltage-gated inwardly rectifying potassium channel KCNH2, sequence (Q12809 whole entry): as the sequence (Q12809 whole entry) above

Cynomolgus monkey [11] = assay: In-vivo inhibition of 11beta-HSD1 in cynomolgus monkey abdominal subcutaneous adipose tissue assessed as reduction in cortisol level at 3 mg/kg, po using [2H]-cortisone as substrate after 22 hrs by HPLC analysis relative to control; assay type: functional; conditions: Macaca fascicularis; summary of the method: as §1
[12] = Mean residence time in po dosed cynomolgus monkey; assay type: ADME, organism-based, Macaca fascicularis; conditions: in vivo
Cynomolgus monkey [13] = assay: In-vivo inhibition of 11beta-HSD1 in cynomolgus monkey abdominal subcutaneous adipose tissue assessed as reduction in cortisol level at 1 mg/kg, po using [2H]-cortisone as substrate after 22 hrs by HPLC analysis relative to control; assay type: functional; conditions: Macaca fascicularis; summary of the method: as §1
[14] = Oral bioavailability in cynomolgus monkey; assay type: ADME, organism-based, Macaca fascicularis; conditions: in vivo
[15] = Half life in human liver microsomes; assay type: ADME, microsome
CYP2C9 = CYP2C9 (Homo sapiens, UniProt P11712); assay: Inhibition of CYP2C9 (unknown origin); assay type: ADME
CYP2C9, sequence (P11712 whole entry): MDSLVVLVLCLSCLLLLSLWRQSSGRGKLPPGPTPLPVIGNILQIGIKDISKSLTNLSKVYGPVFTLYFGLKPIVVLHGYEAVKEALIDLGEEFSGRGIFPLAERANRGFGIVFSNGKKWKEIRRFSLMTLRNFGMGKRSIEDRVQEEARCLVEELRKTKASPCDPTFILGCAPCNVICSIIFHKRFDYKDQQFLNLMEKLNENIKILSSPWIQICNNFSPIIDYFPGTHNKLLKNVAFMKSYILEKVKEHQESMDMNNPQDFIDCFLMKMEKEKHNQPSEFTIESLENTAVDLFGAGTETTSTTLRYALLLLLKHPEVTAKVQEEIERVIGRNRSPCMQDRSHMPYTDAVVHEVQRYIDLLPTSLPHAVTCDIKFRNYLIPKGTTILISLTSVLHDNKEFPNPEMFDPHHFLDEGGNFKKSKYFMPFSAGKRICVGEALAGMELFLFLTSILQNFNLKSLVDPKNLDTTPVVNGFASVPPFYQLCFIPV

[16] = biological target: T3, 11-beta-hydroxysteroid dehydrogenase type 2 (Homo sapiens, UniProt P80365); assay: Inhibition of 11beta-HSD2 (unknown origin)
T3 sequence (P80365 whole entry): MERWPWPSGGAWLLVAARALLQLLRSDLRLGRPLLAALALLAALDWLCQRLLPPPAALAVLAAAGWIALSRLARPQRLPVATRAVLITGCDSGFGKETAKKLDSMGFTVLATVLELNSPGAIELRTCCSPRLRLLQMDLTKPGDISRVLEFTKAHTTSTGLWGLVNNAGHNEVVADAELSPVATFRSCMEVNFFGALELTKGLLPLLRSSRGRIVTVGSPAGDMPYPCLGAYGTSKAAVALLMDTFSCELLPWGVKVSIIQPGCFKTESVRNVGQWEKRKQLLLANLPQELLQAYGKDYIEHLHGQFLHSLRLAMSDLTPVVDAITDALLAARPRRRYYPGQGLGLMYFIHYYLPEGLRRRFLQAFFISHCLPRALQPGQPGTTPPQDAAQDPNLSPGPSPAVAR

[17] = biological target: T4, Nuclear receptor subfamily 1 group I member 2 (Homo sapiens, UniProt O75469); assay: Inhibition of PXR (unknown origin); assay type: ADME
T4 sequence (O75469 whole entry): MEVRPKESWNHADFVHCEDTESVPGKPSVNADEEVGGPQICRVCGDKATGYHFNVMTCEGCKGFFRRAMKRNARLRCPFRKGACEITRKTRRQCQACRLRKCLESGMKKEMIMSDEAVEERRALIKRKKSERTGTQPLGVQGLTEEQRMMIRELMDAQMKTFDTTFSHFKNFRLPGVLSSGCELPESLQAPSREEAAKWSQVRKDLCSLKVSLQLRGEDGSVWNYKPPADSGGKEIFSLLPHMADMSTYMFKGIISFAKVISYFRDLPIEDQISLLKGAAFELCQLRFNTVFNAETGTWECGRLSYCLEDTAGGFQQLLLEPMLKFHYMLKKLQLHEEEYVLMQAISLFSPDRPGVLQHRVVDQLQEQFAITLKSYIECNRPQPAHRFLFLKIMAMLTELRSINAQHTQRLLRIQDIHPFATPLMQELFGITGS

[18] = Clearance in iv dosed cynomolgus monkey; assay type: ADME, organism-based, Macaca fascicularis; conditions: in vivo
[19] = Partition coefficient, log P of the compound; assay type: physicochemical; conditions: octanol/water
[20] = Volume of distribution at steady state in iv dosed cynomolgus monkey; assay type: ADME, organism-based, Macaca fascicularis; conditions: in vivo, read-out: Vdss
Cytochrome P450 2D6 = Cytochrome P450 2D6 (Homo sapiens, UniProt P10635); assay: Inhibition of CYP2D6 (unknown origin); assay type: ADME
Cytochrome P450 2D6, sequence (P10635 whole entry): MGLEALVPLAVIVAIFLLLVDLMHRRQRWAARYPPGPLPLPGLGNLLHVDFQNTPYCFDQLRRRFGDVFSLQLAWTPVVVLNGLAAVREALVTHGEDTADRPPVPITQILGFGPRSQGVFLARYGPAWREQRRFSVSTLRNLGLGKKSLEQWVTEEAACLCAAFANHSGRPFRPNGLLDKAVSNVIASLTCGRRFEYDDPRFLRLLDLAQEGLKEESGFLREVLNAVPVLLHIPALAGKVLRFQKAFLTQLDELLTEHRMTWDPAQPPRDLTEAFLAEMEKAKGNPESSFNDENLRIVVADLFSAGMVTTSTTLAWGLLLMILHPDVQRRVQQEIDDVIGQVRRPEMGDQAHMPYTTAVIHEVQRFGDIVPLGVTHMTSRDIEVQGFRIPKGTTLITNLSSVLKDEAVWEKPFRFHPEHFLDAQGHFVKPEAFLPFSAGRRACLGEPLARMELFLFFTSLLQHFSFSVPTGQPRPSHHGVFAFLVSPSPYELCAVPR

Cynomolgus monkey [21] = assay: In-vivo inhibition of 11beta-HSD1 in cynomolgus monkey perirenal adipose tissue assessed as reduction in cortisol level at 3 mg/kg, po using [2H]-cortisone as substrate after 22 hrs by HPLC analysis relative to control; assay type: functional; conditions: Macaca fascicularis; summary of the method: as §1

C[C@@H](c1ccc(-c2ccn(C)c(=O)c2)cc1)N1CC[C@](CC(C)(C)O)(c2ccccc2)OC1=O
IC50 [1]: > 10 µM
inhibition at 10 µM (hERG): < 10%
half-life [2]: > 1.5 h
inhibition in vivo at 1 mg/kg (Cynomolgus monkey [3]): 67%
IC50 [4]: > 10 µM
solubility [5]: 220 µg/mL (≈ 478 µM)
AUC/dose (Cynomolgus monkey [6]): 2500 nM·h
IC50 (CYP3A4): > 50 µM
fraction unbound [7]: 0.084
half-life [8]: > 1.5 h
MRT [9]: 5.5 h
IC50 [10]: > 100 µM
inhibition in vivo at 3 mg/kg (Cynomolgus monkey [11]): 95%
MRT [12]: 8.7 h
inhibition in vivo at 1 mg/kg (Cynomolgus monkey [13]): 67%
bioavailability [14]: 54%
half-life [15]: > 1.5 h
IC50 (CYP2C9): > 50 µM
IC50 [16]: > 10 µM
EC50 [17]: > 10 µM
clearance [18]: 7.5 mL/min/kg
logP [19]: 2.6
Vd [20]: 2.5 L/kg
IC50 (Cytochrome P450 2D6): > 50 µM
inhibition in vivo at 3 mg/kg (Cynomolgus monkey [21]): 90%
